# Bioassay records: PubChem BioAssay, Broad Institute
# An excerpt weighted towards active compounds, which were near 2.6% of everything screened.
# FN deposit inh: fibronectin deposition inhibition; AH1F fibroblasts, Alexa488-fibronectin deposition fluorescence, overnight; inhibition, % at 12.6 µM; AID 743247; 0.086% of 350,000 active;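 active means mean inhibition across replicates of 30% or more, regardless of how many single replicates reach that level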;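 further: positive control wells lacked labelled fibronectin entirely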
#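 Material – AH1F fibroblast monolayer, labelled fibronectin deposition · Reagent – labelled fibronectin 24 nM · Timing – 1 h adhesion, overnight exposure · Measured by – fluorescence at 485 nm excitation, 525 nm emission · Read-out – inhibition of fibronectin deposition signal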
# S100A4 inh HTS: S100A4-myosin IIA interaction inhibition. S100A4/TAMRA-MyoIIA peptide fluorescence polarization. inhibition, % at 10.7 µM. 0.14% of 360,000 active. AID 652163;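 active means mean inhibition of at least 70% across replicates, with every replicate also reaching that level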
# Target sequence (P26447 whole entry, looked up): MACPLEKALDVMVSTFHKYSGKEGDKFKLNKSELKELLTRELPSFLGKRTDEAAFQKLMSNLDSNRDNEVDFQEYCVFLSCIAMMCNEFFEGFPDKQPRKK
#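 Material: human S100A4 monomer with TAMRA-labelled myosin IIA peptide; buffer or medium: HEPES pH 7.2 with CaCl2, KCl, NaCl, DTT, Triton; compound dosing: one concentration per compound; schedule: 5 min incubation before reading; benchmarks: neutral control DMSO, positive control TFP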
# HIV Env fusion: blocks HIV Env-driven cell-cell fusion; HeLa-JRFL Env/CEM21 cell fusion, luciferase; inhibition, % at 12.3 µM; 1.1% of 360,000 active; AID 651610;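 active means mean replicate inhibition score of at least 50 and every replicate individually at or above 50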;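 further: 0% = plate neutral controls and 100% = maraviroc near 300 nM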
# Vif inh: blocks HIV Vif function | HEK293T cells, Vif self-association by quenched fluorescence, imaging, 24 h | inhibition, % at 7.49 µM | 0.35% of 340,000 active | AID 602346; in the data active means inhibition above about 50%, passing the limit was not always enough
# miR122 inh: miR-122 inhibition in Huh7 cells. Huh7 miR-122 Renilla luciferase sensor, 48 h; neutral wells = 0, positive control = 100. activation (reporter increase), % at 12.5 µM. 0.3% of 340,000 active. AID 602342;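 active means mean replicate activation score at least 90 and every replicate individually at or above 90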;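 further: higher luciferase means less miR-122 activity so hits act as miR-122 inhibitors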
# rRNA inh HTS: inhibits bacterial ribosomal RNA function over humanized ribosomes; 1.6% of 350,000 active; GFP signal change (wild-type ribosome), % (no concentration beside the values); E. coli WT GFP vs humanized-ribosome RFP mutants, fluorescence, 24 h; stronger effect = lower value; DMSO median 0, no signal -100;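 active means significant combined selectivity score with lowered wild-type GFP, culture density cut under 30%, mutant RFP and density less affected; inactive means any of these conditions unmet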
# Active calls of the source: *; . = no result given; [ ] = remark or other dose.
SMILES,FN deposit inh,S100A4 inh HTS,HIV Env fusion,Vif inh,miR122 inh,rRNA inh HTS
COc1cc(OC)cc(-c2c(-c3cccs3)c3cc(-c4ccc(C(N)=O)cc4)ccc3n2C)c1,-16.1,.,4.5,111.9*,4.5,.
CO[C@@H]1CN(C)C(=O)c2ccc(NC(=O)C3CCCCC3)cc2OC[C@H](C)N(Cc2nccs2)C[C@H]1C,12.8,1.0,.,.,13.5[16.7 µM],-7.3
Cc1ccc(CN2CC(N3CCCC3)CS2(=O)=O)cc1 (stereo unspecified),-2.4,-1.2,59.6*,.,-2.3,3.9
O=C(N[C@H](c1cccc(Br)c1)[C@@H]1CCCC=C1c1ccccc1)C(F)(F)F,7.1,-18.0,67.0*,.,.,8.6
CC(=O)N1[C@@H]2c3ccc(-c4ccccc4)c(=O)n3C[C@@H]2[C@@H](CO)[C@@H]1C(=O)N(C)C,.,2.9,.,.,-1.9[16.7 µM],-0.2
C[C@@H]1CN([C@H](C)CO)S(=O)(=O)c2ccc(-c3ccncc3)cc2O[C@@H]1CN(C)Cc1ccc(Oc2ccccc2)cc1,16.0,10.7,58.7*[16.7 µM],.,4.5[16.7 µM],-0.4
COc1cc(N=Nc2cccc(S(N)(=O)=O)c2)c2ccccc2c1N,-6.2,-21.4,-21.5,53.1*,.,-59.8
O=C(N[C@H]1CC[C@H](CCn2cc(C3(O)CCCC3)nn2)O[C@@H]1CO)C1CC1,.,5.4,47.3[16.7 µM],.,.,-1.0
CC(=O)Nc1ccc2c(c1)CC(=O)N(C)C[C@H](C)[C@H](CN(C)C)O2,-18.7,.,.,.,.,3.3
CCCC(=O)Nc1ccc2c(c1)C(=O)N(C)C[C@H](OC)[C@@H](C)CN(Cc1cccc(F)c1)[C@H](C)CO2,12.8,7.5,.,.,-2.9[16.7 µM],-4.7
CC(=O)N(C)C[C@@H]1Oc2ncc(-c3ccccc3C)cc2C(=O)N([C@H](C)CO)C[C@H]1C,-4.2,1.0,-1.3[16.7 µM],.,-5.8[16.7 µM],3.6
COCC#Cc1cnc2c(c1)C(=O)N([C@@H](C)CO)C[C@H](C)[C@H](CN(C)S(=O)(=O)c1ccccc1)O2,-0.1,-11.8,0.5[16.7 µM],.,9.5[16.7 µM],1.1
C=COCCNC(=O)Nc1ccc(Cl)c(Cl)c1,.,-5.5,.,.,-3.1,-20.8*
NC1=NC(=Nc2cccc(S(N)(=O)=O)c2)c2ccccc21,-1.0,-1.7,-5.5,0.9,9.5,6.8
CC(C)Cn1cnc2c(c1=N)C(c1ccccc1)C1=C(CC(C)(C)CC1=O)O2 (stereo unspecified),-5.0,-12.5,7.4,-3.2,.,-37.9*
COc1ccc(/C=C2/CCc3ccccc3C2=O)cc1OC,0.4,.,58.2*,-11.2,-4.0,.
CCn1c(C)nc2cc(C(=O)N/N=C/c3ccc(OC)cc3)ccc21,4.0,-20.4,-3.1,3.4,-4.1,-4.1
COc1ccc(C2c3c(oc4ccccc4c3=O)C(=O)N2Cc2ccncc2)cc1OC (stereo unspecified),.,.,-21.0,.,.,.
CCN(CC)S(=O)(=O)c1cc(NC(=O)C(C)Nc2ccccc2N2CCOCC2)ccc1C (stereo unspecified),14.8,11.7,0.6,-12.9,.,-20.7
COc1ccc(S(=O)(=O)N(C)C[C@@H]2Oc3ccc(NC(=O)C4CC4)cc3C(=O)N([C@H](C)CO)C[C@H]2C)cc1,.,-12.1,.,.,25.2[16.7 µM],3.1
O=C(Cn1cc(C(=O)c2ccco2)c2ccccc21)Nc1ccccc1F,0.9,1.4,-13.1,-13.8,.,-21.7*
CN1C(=O)c2cc(NC(=O)Cc3ccccc3)ccc2OC[C@@H]2O[C@@H](CC(=O)NC3CCC3)CC[C@H]21,-10.0,-11.5,.,.,-12.5[16.7 µM],1.1
COCCCNc1ccn2nc(-c3cccc(OCc4ccccc4)c3)cc2n1,-7.9,-1.3,-7.2,-0.1,.,-25.5
COc1ccc(C2=NS(=O)(=O)N(C)C(C(=O)N(C)Cc3ccccc3)=C2)cc1OC,18.1,-2.0,-1.3,-4.5,2.2,-19.9*
N#CC1=C(N)NC(SCC(=O)Nc2ccccc2)=C(C#N)C12CCCCC2,1.8,.,113.1*,2.7,3.9,.
SMILES,FN deposit inh,S100A4 inh HTS,HIV Env fusion,Vif inh,miR122 inh,rRNA inh HTS
Cc1ccc(S(=O)(=O)N(C)C[C@@H]2OCCCC[C@H](C)Oc3ccc(NC(=O)Nc4ccc(F)cc4)cc3C(=O)N([C@H](C)CO)C[C@@H]2C)cc1,13.4,2.2,4.3[16.7 µM],.,-7.7[16.7 µM],2.4
CCCCN(Cc1cc2cc(OC)ccc2[nH]c1=O)S(=O)(=O)c1ccc(C)cc1,2.0,-10.6,20.9,-4.7,-7.9,-10.0
Cc1ccc(-c2nc(CSCC(=O)N3CCN(c4ccccn4)CC3)c(C)o2)cc1,-0.1,15.8,57.1*,-7.7,-4.8,-12.8
C=CCn1c(COc2cccc(C)c2C)nnc1SCC(=O)N1CCN(c2ccccc2)CC1,-0.2,-3.4,63.7*,-5.6,.,-40.7
Cc1ccc(S(=O)(=O)/N=C(/Nc2ccccc2C)c2ccccc2)cc1,7.9,-0.4,11.7,-3.1,5.4,-23.0*
CC(C)CC#Cc1ccc([C@H]2[C@@H](CO)N3C(=O)CN(C(=O)c4cnccn4)C[C@H]23)cc1,.,3.3,.,.,.,2.2
CCOc1cc(NC(=O)Nc2ccc(F)cc2)c(OCC)cc1NC(=O)CC,1.5,0.7,-6.8,5.2,.,-38.4*
O=C(COc1ccccc1Br)c1ccc2c(c1)OCO2,4.8,2.5,-2.1,4.2,.,-2.6
S=c1[nH]cnc2scc(-c3ccccc3)c12,8.6,-2.0,-11.1,2.3,9.2,-29.2*
CCC(CC)=NNc1ccc([N+](=O)[O-])cc1[N+](=O)[O-],-3.2,3.7,15.6,-1.7,.,24.4
FC(F)(F)c1cccc(NC(=S)NC2CCCC2)c1,-4.2,.,6.9,-0.9,.,.
CCCCN1CC(COCc2ccccc2)Oc2cccc(NCc3ccc(OC)cc3)c2S1(=O)=O (stereo unspecified),0.7,2.2,34.3,.,40.2,19.4
CCOC(=O)c1ccc(CC(=O)c2oc3cc(O)ccc3c2C)o1,.,-16.5,.,.,1.2,-21.6*
Cc1ccccc1-c1ccc2c(c1)O[C@H](CN(C)C(=O)Nc1ccc(C(F)(F)F)cc1)[C@H](C)CN([C@H](C)CO)S2(=O)=O,5.8,11.0,71.8*[16.7 µM],.,-0.7[16.7 µM],3.0
COCCn1nnnc1C(C(C)C)N(Cc1ccccc1)Cc1cc2cc(OC)ccc2[nH]c1=O (stereo unspecified),.,.,.,.,-6.8,.
Cc1cc(C(O)c2ncc(-c3ccccc3F)[nH]2)ccc1F (stereo unspecified),-0.6,7.0,-27.6,-3.3,135.8*,-7.2
